Most compounds without a hit are left out; they make up all but 0.83% or so of the library.
RGS8-Gao – human RGS8-Galphao interaction regulation; P09471; multiplexed bead flow cytometry, RGS8-Galphao binding; actives lie on both sides; response (percent of control binding), % at 10 µM; 220,000 compounds, 0.34% hits; AID 1423; in the data active = response below about 60% or above about 140%; inactive = in between;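 note: Galphao activated as the GDP aluminium fluoride complex binding bead-coupled RGS8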
ABCG2 inh – blocks JC-1 efflux by human ABCG2 transporter. 190,000 compounds, 0.1% hits. Q9UNQ0. IgMXP3 cells, flow cytometry. inhibition, % at 6.6 µM;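 active = inhibition above 80%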
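Test system: IgMXP3 (ABCG2) plus far-red-tagged CCRF-Adr (ABCB1) cells / Amount: 3 million cells/mL in well / Reagent: JC-1 transporter substrate / Timing: 10 min compound exposure, 25 °C / Signal: flow cytometry, 530 nm JC-1 signal / Read-out: percent efflux inhibition, scaled nicardipine 100% to DMSO 0% / Benchmarks: nicardipine as high control, DMSO as low control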
RGS16-Gao – modulates binding between human RGS16 and Galphao. bead-based flow cytometry RGS16-Galphao binding, fluorescence; actives lie on both sides. binding response (% of control), % at 10 µM. 220,000 compounds, 0.38% hits. AID 1441;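 note: Galphao activated by GDP with aluminum fluoride before binding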
RGS4-Gao reg – modulates binding of RGS4 to human Galphao; P09471; Multiplexed bead flow cytometry; actives lie on both sides; binding response (% of control), % at 10 µM; 220,000 compounds, 0.33% hits; AID 1415; in the data active = binding response below about 49% or above about 150%; inactive = in between;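 note: fluorescent Galphao activated with aluminum fluoride binding bead-coupled RGS4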
RGS7-Gao – modulates binding of RGS7 to human Galphao | P09471 | Multiplexed bead flow cytometry; actives lie on both sides | binding response (% of control), % at 10 µM | 220,000 compounds, 0.35% hits | AID 1439; in the data active = binding response below about 49% or above about 150%; inconclusive = no clear call, values can overlap the other calls; inactive = in between;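 note: fluorescent Galphao held in activated GDP-AlF4 state binding bead-coupled RGS7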
ABCB1 block – blocks JC-1 efflux by human ABCB1 transporter. P08183. CCRF-Adr cells, flow cytometry. inhibition, % at 6.6 µM. 190,000 compounds, 0.067% hits. AID 1326; in the data active = inhibition above about 40%;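 note: higher value means more JC-1 retained so stronger ABCB1 efflux block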
RGS-Gao – modulates binding between human RGS4 and Galphao. RGS4–Galpha-o binding response, % at 10 µM. shares compounds with RGS16-Gao. multiplexed bead flow cytometry, RGS–Galpha-o binding. AID 1504. 1,600 compounds, 99% hits;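 note: fluorescently labeled Galpha-o bound to GDP with aluminium fluoride binding biotinylated RGS beads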
Avidin counter – counter-screen: compounds disrupting biotin binding to avidin beads. streptavidin beads, fluorescein-biotin binding, flow cytometry. 1,700 tested, under 10 active. AID 1783. inhibition, % at 10 µM. shares compounds with RGS16-Gao;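 active = inhibition above 50%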;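 note: median green fluorescence of gated singlet beads compared with DMSO control wells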
RGS8-Gao confirm – RGS8-Galphao interaction regulation, single point confirmation; shares compounds with RGS16-Gao; bead-based flow cytometry RGS8-Galphao binding, fluorescence; actives lie on both sides; binding response (% of control), % at 10 µM; 1,700 compounds, 3% hits; AID 1836; in the data active = binding response below about 72% or above about 130%; inactive = in between;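 note: Galphao activated as GDP AlF4 complex before binding bead RGS8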
RGS7-Gao confirm – confirmation of regulators of human RGS7-Galphao interaction. 1,700 compounds, 7.8% hits. response (percent of control binding), % at 10 µM. shares compounds with RGS16-Gao. bead-based flow cytometry RGS7-Galphao binding; actives lie on both sides; in the data active = response below about 75% or above about 130%; inactive = in between;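 note: fluorescent Galphao activated with GDP and aluminum fluoride binding bead-coupled RGS7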
RGS16-Gao single – RGS16-Galphao interaction regulation, single point confirmation; shares compounds with RGS16-Gao; bead-based flow cytometry, RGS16-Galphao binding; actives lie on both sides; response (% of control binding), % at 10 µM; 1,700 compounds, 4% hits; AID 1838; in the data active = response below about 74% or above about 130%; inactive = in between;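 note: Galphao activated as the GDP aluminium fluoride complex binding bead-coupled RGS16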
RGS4-Gao confirm – confirmation of regulators of human RGS4-Galphao interaction. shares compounds with RGS16-Gao. RGS4-Galphao binding, multiplexed bead flow cytometry; actives lie on both sides. binding response (% of control), % at 10 µM. 1,700 compounds, 4% hits. AID 1840; in the data active = binding response below about 74% or above about 130%; inactive = in between
RGS19-Gao single – RGS19-Galphao interaction regulation, single point confirmation | shares compounds with RGS16-Gao | bead-based flow cytometry RGS19-Galphao binding; actives lie on both sides | response (percent of control binding), % at 10 µM | 1,700 compounds, 5% hits; in the data active = response below about 50% or above about 160%; inactive = in between
A number is an active result; n = inactive; u = inconclusive; x = not tested or not shown; [ ] = remark or other dose. Unless noted, the rule behind the calls is not given here.

SMILES	RGS8-Gao	ABCG2 inh	RGS16-Gao	RGS4-Gao reg	RGS7-Gao	ABCB1 block	RGS-Gao	Avidin counter	RGS8-Gao confirm	RGS7-Gao confirm	RGS16-Gao single	RGS4-Gao confirm	RGS19-Gao single
CCOC(=O)c1ccc(NC(=O)c2ccc(CN3CCOCC3)cc2)cc1	n	n	n	n	n	n	x	x	x	x	x	x	x
CCNC(=S)Nc1cc(OCC)c(NC(=O)c2cccs2)cc1OCC	n	n	n	43.5	36.1	n	x	n	n	n	n	n	n
CCN(CC)c1ccc(N=Cc2ccccc2[N+](=O)[O-])cc1	n	n	n	n	n	n	x	x	x	x	x	x	x
CC1CCCC(NC(=O)C2CCN(S(=O)(=O)N3CCCCC3)CC2)C1C (stereo not given)	n	n	n	n	u	n	x	x	x	x	x	x	x
CC1(C)N([O-])c2cc([N+](=O)[O-])ccc2[N+]1=O	28.6	x	-9.3	n	u	x	84.1	x	x	x	x	x	x
COCC(=O)NC1CCN(S(=O)(=O)c2cccc(C(C)=O)c2)CC1	n	n	n	n	n	n	x	x	x	x	x	x	x
CCN(C(=O)c1cc2cccc(OC)c2oc1=O)C1CCCCC1	n	n	223.2[activator]	186.6[activator]	187.5[activator]	n	x	n	n	n	n	n	n
COc1ccc(C2=NN(C(=S)Nc3ccccc3)C(c3ccccc3)C2)cc1 (stereo not given)	n	n	385.0[activator]	n	n	n	116.8	n	n	n	n	n	n
Cc1cc(C(=O)NCC(=O)OC(C(=O)Nc2cc(C(F)(F)F)ccc2Cl)c2ccccc2)ccc1[N+](=O)[O-] (stereo not given)	n	n	n	n	n	n	x	x	x	x	x	x	x
c1ccc(N(c2ccccc2)c2nc(-n3ccnc3)nc(-n3ccnc3)n2)cc1	x	n	x	x	x	n	x	n	n	n	n	n	n
Cc1ccc(S(=O)(=O)Nc2ccccc2C=Nc2cccc(C)c2C)cc1	n	n	n	n	n	n	x	x	x	x	x	x	x
CCCc1cc(=O)[nH]c(SCC(=O)c2ccc3c(c2)NC(=O)CO3)n1	150[activator]	x	342[activator]	387[activator]	u	x	x	n	n	n	n	n	n
CSc1ccc(C2C(C#N)=C(N)Oc3c2ccc(=O)c2c(C)oc(C)c32)cc1 (stereo not given)	n	n	n	179.6[activator]	254.3[activator]	n	x	n	n	n	n	n	n
O=C(NNC(=O)C1CCCO1)c1ccc(F)cc1 (stereo not given)	n	n	n	n	n	n	x	x	x	x	x	x	x
Cc1nnc(SCCN2CCOCC2)c2nn(-c3ccccc3F)c(C)c12	n	n	180[activator]	n	n	n	110	n	n	n	n	n	n
COc1ccc(C2SCC(=O)N2c2c(C)n(C)n(-c3ccccc3)c2=O)cc1 (stereo not given)	n	n	n	n	n	n	x	x	x	x	x	x	x
O=C(NCCCn1ccnc1)c1ccc(S(=O)(=O)Nc2ccccc2)cc1	n	x	n	n	u	x	x	x	x	x	x	x	x
CCC(CC)=N/N=C/c1c(O)n(CC)c2cc(C3=NNC(=O)CC3)ccc12	n	n	24.5	n	n	n	80.2	n	n	n	n	n	n
COc1ccc(CCN(Cc2cc3cc(C)c(C)cc3nc2Cl)C(=O)C2CC2)cc1	n	n	n	n	n	n	x	x	x	x	x	x	x
O=C(O)CCSc1ncnc2sc(-c3ccccc3)cc12	n	x	235.7[activator]	262.4[activator]	u	x	x	n	n	n	n	n	n
CCCCOc1ccc(S(=O)(=O)Nc2cc(OC)ccc2OC)cc1	x	n	x	x	x	n	x	n	n	n	n	n	n
Cc1ccc(C)n1-c1cc([N+](=O)[O-])ccc1-n1ccnc1	n	x	n	n	u	x	x	x	x	x	x	x	x
O=C(NCCCNC(=O)c1ccccn1)c1ccccn1	n	n	n	n	n	n	x	x	x	x	x	x	x
CC(C)(C(=O)Nc1nccs1)c1ccccc1	n	n	n	n	156.3[activator]	n	136.9	n	n	n	n	n	n
O=C(c1cccs1)N1CCN(S(=O)(=O)N2CCCCC2)CC1	n	n	n	n	n	n	x	x	x	x	x	x	x
SMILES	RGS8-Gao	ABCG2 inh	RGS16-Gao	RGS4-Gao reg	RGS7-Gao	ABCB1 block	RGS-Gao	Avidin counter	RGS8-Gao confirm	RGS7-Gao confirm	RGS16-Gao single	RGS4-Gao confirm	RGS19-Gao single
COC(=O)C1=C(C)NC2=C(C(=O)CC(C)(C)C2)C1c1ccsc1 (stereo not given)	25	n	18	28	25	n	x	n	n	n	n	n	n
CC(NC(=O)Cc1ccc(-c2ccccc2)cc1)c1ccccc1 (stereo not given)	n	n	n	152.4[activator]	263.1[activator]	n	x	n	n	n	n	n	n
CC(=O)NN1C(=O)c2ccccc2NC1c1ccccn1 (stereo not given)	n	n	22.4	n	n	n	97.0	n	n	n	n	n	n
Nc1ccc(-c2nc3c(Cl)cc(N)cc3[nH]2)cc1	n	n	n	n	26	n	78	n	n	n	n	n	n
CN1C(=O)C(O)(CC(=O)c2ccccc2O)c2cc(Br)ccc21 (stereo not given)	147.5[activator]	n	n	n	n	n	116.7	n	n	n	n	n	n
CC1=CN2CC(O)CN=C2C=C1 (stereo not given)	x	n	x	x	x	n	x	n	n	n	n	n	n
CC(=O)Nc1nc2c(C)c(Cl)ccc2s1	n	x	n	n	u	x	x	n	n	n	n	n	n
O=C(Cc1c[nH]c2ccccc12)N/N=C/c1ccc(F)cc1	n	n	21.1	n	n	n	92.1	n	n	n	n	n	n
CC(=O)Nc1ccc(NC(=O)c2ccco2)cc1	n	n	-100.5	n	n	n	83.5	n	n	n	n	n	n
CCOc1ccc(CCNC(=O)c2cc3sccc3n2C)cc1OCC	141.5[activator]	n	n	154.5[activator]	n	n	x	n	n	n	n	n	n
Cc1onc(-c2c(Cl)cccc2Cl)c1C(=O)c1ccccc1	n	x	n	n	u	x	x	x	x	x	x	x	x
CCN(CC)c1ccc(NC(=O)c2ccco2)cc1	n	n	n	n	n	n	x	x	x	x	x	x	x
Cc1ccc2ncnc(Oc3ncccc3NC(=O)C(C)(C)C)c2c1	n	x	n	n	u	x	x	x	x	x	x	x	x
